Reference: ChEMBL document CHEMBL3045714, “Insect antifeedants from tropical plants: structures of dumnin and dumsenin” (2004)

Legend:
Format in all cases: functional
Pectinophora gossypiella [1] = assay: Antifeedant activity against second-instar larvae of Pectinophora gossypiella (pink bollworm) assessed as concentration required for 50 % protection of host plant substrate after 48 hr by leaf disk assay
Method in brief: (§1)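 Leaf disks (1 cm²) punched from glandless cotton cultivar, randomized, 12 per Petri dish on moistened filter paper; alternate disks treated on upper surface with 25 μL acetone or 0–100 μg sample in 25 μL acetone. Three larvae per dish, 22 °C, dark, 48 h; percent disk area eaten vs control scored visually. PC50/PC95 = ca. 50/95% protection; triplicate on separate occasions, mean.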

Pectinophora gossypiella [2] = assay: Antifeedant activity against second-instar larvae of Pectinophora gossypiella (pink bollworm) assessed as concentration required for 95 % protection of host plant substrate after 48 hr by leaf disk assay; method in brief: as §1
Spodoptera frugiperda [3] = assay: Antifeedant activity against second-instar larvae of Spodoptera frugiperda (fall armyworm) assessed as concentration required for 50 % protection of host plant substrate after 48 hr by leaf disk assay; method in brief: as §1
Spodoptera frugiperda [4] = assay: Antifeedant activity against second-instar larvae of Spodoptera frugiperda (fall armyworm) assessed as concentration required for 95 % protection of host plant substrate after 48 hr by leaf disk assay; method in brief: as §1

With CC(=O)O[C@H]1[C@H](OC(C)=O)[C@]2(C)[C@@H](c3ccoc3)C[C@@H]3O[C@@]32[C@@]2(C)[C@H](OC(=O)Cc3ccccc3)C[C@H]3C(C)(C)O[C@]4(O)C(=O)CC[C@]34[C@@H]12 [DUMNIN] as the compound, how does the PC50 (Pectinophora gossypiella [1]) read?
The PC50 was 1 µg/mL.

What about the PC95 (Pectinophora gossypiella [2]) of the same compound?
The PC95 was 16 µg/mL.

For CC(=O)O[C@H]1[C@H](OC(C)=O)[C@@]2(C)C(=CC[C@@H]2c2ccoc2)[C@@]2(C)C(=O)C[C@H]3C(C)(C)O[C@]4(O)C(=O)CC[C@]34[C@@H]12 [DUMSENIN], which PC50 (Spodoptera frugiperda [3]) is on record?
The PC50 was 1 µg/mL.

And the PC50 (Pectinophora gossypiella [1])?
Its PC50 is 2 µg/mL.

What about the PC95 (Pectinophora gossypiella [2]) of the same compound?
The PC95 was 8 µg/mL.

What about the PC95 (Spodoptera frugiperda [4]) of the same compound?
The PC95 was 4 µg/mL.

CC(=O)O[C@H]1[C@H](OC(C)=O)[C@]2(C)[C@@H](c3ccoc3)C[C@@H]3O[C@@]32[C@@]2(C)[C@H](OC(=O)CC(C)C)C[C@H]3C(C)(C)O[C@]4(O)C(=O)CC[C@]34[C@@H]12 [DUMSIN] was tested. Which PC50 (Pectinophora gossypiella [1]) did it give?
Its PC50 is 1 µg/mL.

What about the PC95 (Pectinophora gossypiella [2]) of the same compound?
Its PC95 is 8 µg/mL.

With CC(=O)O[C@@H]1[C@@H]2[C@@]34CC(=O)C[C@@H]3OC(C)(C)[C@@H]4CC(=O)[C@@]2(C)[C@@]23O[C@@H]2C[C@H](c2ccoc2)[C@]3(C)[C@H]1OC(C)=O [ZUMSIN] as the compound, how does the PC50 (Spodoptera frugiperda [3]) read?
Its PC50 is 2 µg/mL.

What about the PC50 (Pectinophora gossypiella [1]) of the same compound?
Its PC50 is 1 µg/mL.

And the PC95 (Pectinophora gossypiella [2])?
The PC95 was 8 µg/mL.

What about the PC95 (Spodoptera frugiperda [4]) of the same compound?
Its PC95 is 16 µg/mL.
